Source: the M2OR odorant receptor database

Molecular target: T1, OR52D1 (Homo sapiens) (UniProt Q9H346)
T1 sequence (whole entry): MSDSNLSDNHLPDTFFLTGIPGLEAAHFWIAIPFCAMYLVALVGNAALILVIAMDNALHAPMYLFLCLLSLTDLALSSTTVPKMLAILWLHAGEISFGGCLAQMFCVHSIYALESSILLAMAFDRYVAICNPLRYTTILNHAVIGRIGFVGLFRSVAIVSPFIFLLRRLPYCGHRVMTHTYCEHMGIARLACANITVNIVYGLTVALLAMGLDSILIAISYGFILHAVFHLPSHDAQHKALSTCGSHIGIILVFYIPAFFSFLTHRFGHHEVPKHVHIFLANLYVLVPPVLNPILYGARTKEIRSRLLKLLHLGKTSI
Conditions: stereoisomer not certain
In short: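 Assay methods differ from source to source, frequently being transient luciferase assays in mammalian cell lines. For each receptor–molecule pair, the label responsive (active) applies when the original authors judged the measured signal statistically different from baseline, and non-responsive (inactive) applies otherwise.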

| SMILES | odorant receptor agonist call |
| --- | --- |
| CCCCCCCCC(=O)OCC | inactive |
| C=C(C)C1CC=C(C)CC1 (stereo unspecified) | inactive |
| CCCCOC(=O)CCC | active |
| CCCCCCCCCC(=O)OC | inactive |
| CCCCCCCCCCCC(=O)O | inactive |
| CC(=O)C(C)O (stereo unspecified) | active |
| CCCCCCC1CCC(=O)O1 (stereo unspecified) | inactive |
| CCCCCCCCC(C)=O | active |
| CCCCCC(=O)OCC | active |
| CC(=O)OCCC(C)C | active |
| c1cscn1 | active |
| CC(=O)C=CC1=C(C)CCCC1(C)C | active |
| CSC | inactive |
| COc1ccccc1 | active |
| OCc1ccccc1 | active |
| CCCCC(CC)CO (stereo unspecified) | inactive |
| c1ccc2scnc2c1 | active |
| CCCCCC(O)CC (stereo unspecified) | inactive |

| SMILES | odorant receptor agonist call |
| --- | --- |
| Cc1cnccn1 | inactive |
| CCCCCCC(=O)CC | active |
| CC=Cc1ccc(OC)cc1 | active |
| Cc1occc(=O)c1O | inactive |
| CCCCCCC(C)O (stereo unspecified) | inactive |
| CCCCC(O)CCC (stereo unspecified) | inactive |
| CCCCCCC(=O)OC | active |
| CCCCCCC(=O)OCC | active |
| CCCCCCCC(=O)OC | inactive |
| Cc1ccc(C(C)C)c(O)c1 | inactive |
| CCCCCCCC(C)O (stereo unspecified) | active |
| CCCC(=O)SC | active |
| CCCCCCCCCC(=O)OCC | inactive |
| CC(C)=CCCC(C)=CC#N | active |
| CCCCCC(=O)OC | inactive |
| CCCCCCCCC(=O)OC | inactive |
| CC1CCC(C(C)C)C(=O)C1 (stereo unspecified) | inactive |
| CCCCCC1C(=O)CCC1CC(=O)OC (stereo unspecified) | inactive |
